Experimental data collected from several papers.
Protocols differ between the studies behind these lines. ≈ marks a conversion by molar mass, not a printed value.

Structure (SMILES) | organism | assay | test system | conditions | measurement | result
Cc1ccc(S(=O)(=O)Nc2nc(N)c(-c3nc4ccccc4s3)c(-c3ccc(Cl)cc3)n2)cc1 | Enterovirus B | plaque formation | BGM, B4 |  | IC50 | 74 mg/L
COC(=O)N[C@H](C(=O)N1CCC[C@H]1c1ncc(-c2ccc(-c3ccc(-c4cnc([C@@H]5CCCN5C(=O)[C@@H](NC(=O)OC)C(C)C)[nH]4)cc3)cc2)[nH]1)C(C)C | Hepatitis C virus | viral replication, inhibitor | HeLa, GETYPE2A | replicon | EC50 | 3.7e-06 µM
COC(=O)N[C@H](CC(C)C)C(=O)N1CCC[C@H]1C(=O)Nc1cccc(C#CC#Cc2cccc(NC(=O)[C@@H]3CCCN3C(=O)[C@@H](CC(C)C)NC(=O)OC)c2)c1 | Hepatitis C virus | viral replication, inhibitor, luciferase | GETYPE3A | replicon | EC50 | 4.67 µM
COc1nc(OC)c2ncn([C@@H]3O[C@H](CO)[C@@H](F)[C@@H]3F)c2n1 | Hepatitis C virus | viral replication, inhibitor | Huh-7 | replicon | EC90 | > 10 µM
CC(=O)OC[C@@]1(C)[C@H]2CC[C@@H]3CN(Cc4ccccc4)[C@@H](C4=CCOC4=O)C[C@H]3[C@]2(C)CC[C@H]1OC(C)=O | unidentified human coronavirus | cytopathic effect | MRC5 | 25 µM, 72 h | inhibition | 82.4%
Cc1c(NC(=O)CC2=NC(=O)CS2)c(=O)n(-c2ccccc2)n1C | Acinetobacter baumannii | microbial killing, broth dilution |  |  | MBC | 0.25 mg/L (≈ 0.726 µM)
COc1ccc(CN2C[C@H]3CC[C@@H]4[C@](C)(COC(C)=O)[C@H](OC(C)=O)CC[C@@]4(C)[C@@H]3C[C@@H]2C2=CCOC2=O)cc1 | unidentified human coronavirus | cytopathic effect | MRC5 | 25 µM, 72 h | inhibition | 5.1%
Nc1nc(Cl)c2ncn([C@@H]3O[C@H](COC(=O)c4ccccc4)[C@@H](F)[C@@H]3F)c2n1 | Hepatitis C virus | viral replication, inhibitor | Huh-7 | replicon | EC50 | 4.7 µM
CC(=O)OC[C@@]1(C)[C@H]2CC[C@@H]3CN(Cc4ccc(O)cc4)[C@@H](C4=CCOC4=O)C[C@H]3[C@]2(C)CC[C@H]1OC(C)=O | unidentified human coronavirus | cytopathic effect | MRC5 | 25 µM, 72 h | inhibition | 50.4%
CCOC(=O)N[C@@H](CC(C)C)C(=O)N1CCC[C@H]1C(=O)Nc1ccc(C#CC#Cc2ccc(NC(=O)[C@@H]3CCCN3C(=O)[C@H](CC(C)C)NC(=O)OCC)cc2)cc1 | Hepatitis C virus | viral replication, inhibitor, luciferase | Huh-5-2, GETYPE1B | 72 h, replicon | EC50 | 3.21 µM
NC(=O)c1ncn([C@@H]2O[C@H](CO)[C@@H](O)[C@H]2O)n1 | Enterovirus B | cytopathic effect | Vero, B3 CVB3 |  | IC50 | 1580 µM
CC(=O)OC[C@@]1(C)[C@H]2CC[C@@H]3CN(C(C)C)[C@@H](C4=CCOC4=O)C[C@H]3[C@]2(C)CC[C@H]1OC(C)=O | unidentified human coronavirus | cytopathic effect | MRC5 | 25 µM, 72 h | inhibition | 80%
N#CC(=Cc1cn(-c2ccccc2)nc1-c1ccccc1)C1=NC(=O)CS1 | Acinetobacter baumannii | microbial growth, well diffusion |  | 100000 µg/mL | inhibition zone | 26 mm
COC(=O)N[C@H](C(=O)N1CCC[C@H]1C(=O)Nc1cccc(C#CC#Cc2cccc(NC(=O)[C@@H]3CCCN3C(=O)[C@@H](NC(=O)OC)C(C)C)c2)c1)C(C)C | Hepatitis C virus | viral replication, inhibitor, luciferase | GETYPE3A | replicon | EC50 | 9.5 µM
Nc1nc(N)c2ncn([C@H]3O[C@H](CO)[C@@H](F)[C@@H]3F)c2n1 | Hepatitis C virus | viral replication, inhibitor | Huh-7 | replicon | EC90 | > 10 µM
CCOC(=O)N[C@H](C(=O)N1CCC[C@H]1C(=O)Nc1cccc(C#CC#Cc2cccc(NC(=O)[C@@H]3CCCN3C(=O)[C@@H](NC(=O)OCC)C(C)C)c2)c1)C(C)C | Hepatitis C virus | viral replication, inhibitor, luciferase | Huh-5-2, GETYPE1B | 72 h, replicon | EC50 | 0.451 µM
CCCCCCC/C=C/C(=O)N1C(=O)/C(=C(\O)C2CCNCC2)C(=O)C1CC(C)C (centres unmarked) | Proteus mirabilis | microbial growth | ATCC25933 |  | MIC | 200 mg/L (≈ 478 µM)
